Measured values published in ChEMBL document CHEMBL4184102, “Small molecule SUMOylation activators are novel neuroprotective agents” (Bioorg Med Chem Lett, 2018).

Assays:
[1] = Cytoprotective activity in BGMK cells assessed as reduction in thapsigargin-induced ER stress-mediated cell death by measuring cell viability at 10 uM preincubated for 2 hrs followed by thapsigargin addition measured after 24 hrs by CCK8 assay relative to control; format: cell-based; details: Chlorocebus aethiops, read-out: Activity
Summary of the method: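 BGMK cells subcultured at 1.2×10^4 cells/ml, pretreated with compound 2 h, then thapsigargin 0.15 μM (150 nM) added for 24 h. Cells then washed, fed fresh complete DMEM plus CCK-8 reagent, incubated 2 h, absorbance read as viability. Salubrinal included as positive control; data as mean ± SEM.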

[2] = biological target: SUMO-activating enzyme (Homo sapiens) (UniProt Q9UBE0+Q9UBT2); test: Induction of SUMO-E1/E2 (unknown origin) mediated sumoylation of His-RanGap-1 after 30 mins by HTRF assay relative to control; format: protein-complex assay; design: concentration or dose not given beside the values
[3] = species: Rattus norvegicus; test: (§1) Cytoprotective activity in rat CSM14.1 cells assessed as reduction in thapsigargin-induced ER stress-mediated cell death preincubated for 2 hrs followed by thapsigargin addition measured after 20 hrs by ATPlite assay; format: functional, cell-based
Summary of the method: (§2)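 Rat striatal neuroprogenitor CSM14.1 cells were trypsinized, plated in 96-well plates and held overnight at 32 °C. Cells were pretreated with compound for 2 h, then given thapsigargin in DMEM (15 μM final) for another 20 h. Viability was read as cellular ATP content. Thapsigargin without compound served as the 100% death reference and DMSO without thapsigargin as the 100% viability reference. Dose-response data are given as mean ± SEM.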

[4] = as §1; format: functional, cell-based; summary of the method: as §2

With `O=S(=O)(Nc1cccc2cccnc12)c1ccc(S(=O)(=O)N2CCCC2)cc1` as the compound, how does the viability at 10 µM [1] read?
Its viability at 10 µM is 62.4%.

And the Activity [2]?
The Activity was 43%.

What about the Activity [3] of the same compound?
The Activity was “Dose-dependent effect”.

And the EC50 [4]?
Its EC50 is 1.2 to 9.8 µM.

For `O=S(=O)(Nc1cccc2cccnc12)c1ccccc1`, which viability at 10 µM [1] is on record?
Its viability at 10 µM is 35.2%.

What about the Activity [2] of the same compound?
Its Activity is 25%.

With `CC(=O)Nc1ccc(S(=O)(=O)Nc2cccc3cccnc23)cc1` as the compound, how does the viability at 10 µM [1] read?
The viability at 10 µM was 53.7%.

What about the Activity [2] of the same compound?
Its Activity is 28%.

Which viability at 10 µM [1] does the source give for `O=C(/C=C/c1ccccc1)NC(NC(=S)Nc1cccc2cccnc12)C(Cl)(Cl)Cl` (centres undefined) [SALUBRINAL] here?
Its viability at 10 µM is 47.2%.

Which viability at 10 µM [1] does the source give for `O=C(Nc1nc(-c2ccccn2)cs1)c1ccc(Br)s1` here?
The viability at 10 µM was 83.3%.

What about the Activity [2] of the same compound?
The Activity was 37%.

Which results are given for `COc1cccc2sc(NNC(=O)C3COc4ccccc4O3)nc12` (centres undefined)?
viability at 10 µM [1]: 38.4%; Activity [2]: 17%

What does the source list for `O=C(Nc1nc(-c2ccccn2)cs1)c1ccc(Cl)s1`?
viability at 10 µM [1]: 45.3%; Activity [2]: 25%

Which viability at 10 µM [1] does the source give for `Cc1ccc(S(=O)(=O)Nc2cccc3cccnc23)cc1` here?
Its viability at 10 µM is 52%.

What about the Activity [2] of the same compound?
The Activity was 29%.

Which viability at 10 µM [1] does the source give for `Cc1ccc2sc(NNC(=O)c3cc(=O)c4ccccc4o3)nc2c1C` here?
Its viability at 10 µM is 54.9%.

And the Activity [2]?
The Activity was 38%.

What about the Activity [3] of the same compound?
The Activity was “Dose-dependent effect”.

What about the EC50 [4] of the same compound?
The EC50 was 1.2 to 9.8 µM.

For `O=C(Nc1nc(-c2ccccn2)cs1)c1ccc2c(c1)OCCO2`, which viability at 10 µM [1] is on record?
Its viability at 10 µM is 54.9%.

And the Activity [2]?
Its Activity is 20%.

With `O=C(Nc1nc(-c2ccccn2)cs1)C1COc2ccccc2O1` (centres undefined) as the compound, how does the viability at 10 µM [1] read?
The viability at 10 µM was 81.4%.

What about the Activity [2] of the same compound?
The Activity was 53%.

And the Activity [3]?
Its Activity is “Dose-dependent effect”.

And the EC50 [4]?
Its EC50 is 1.2 to 9.8 µM.

For `Cc1cc(C)c2nc(NNC(=O)c3cc(=O)c4ccccc4o3)sc2c1`, which viability at 10 µM [1] is on record?
The viability at 10 µM was 60.3%.

What about the Activity [2] of the same compound?
Its Activity is 33%.
